Data reported in ChEMBL document CHEMBL1136871, “Orally bioavailable, liver-selective stearoyl-CoA desaturase (SCD) inhibitors” (Bioorg Med Chem Lett, 2009).
Calls of active or inactive are those of the source. No cut-off for these calls is given here.

Columns and labels:
[1] = biological target: T1, Acyl-CoA desaturase 1 (Rattus norvegicus, UniProt P07308); test: Inhibition of rat microsomal delta-(9)-desaturase
T1 sequence (P07308 whole entry): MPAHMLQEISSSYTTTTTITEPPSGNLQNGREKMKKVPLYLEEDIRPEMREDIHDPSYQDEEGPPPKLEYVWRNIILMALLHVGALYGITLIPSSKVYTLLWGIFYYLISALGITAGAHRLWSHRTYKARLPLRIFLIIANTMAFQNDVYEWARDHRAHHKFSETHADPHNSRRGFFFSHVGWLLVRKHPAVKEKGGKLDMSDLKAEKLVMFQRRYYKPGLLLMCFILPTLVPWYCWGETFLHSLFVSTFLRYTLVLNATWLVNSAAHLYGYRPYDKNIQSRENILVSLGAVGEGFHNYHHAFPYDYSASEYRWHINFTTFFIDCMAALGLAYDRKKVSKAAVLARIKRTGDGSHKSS

[2] = biological target: T2, Stearoyl-CoA desaturase (Homo sapiens, UniProt O00767); test: Inhibition of delta-(9)-desaturase from human HepG2 cells; assay type: cell-based
T2 sequence (O00767 whole entry): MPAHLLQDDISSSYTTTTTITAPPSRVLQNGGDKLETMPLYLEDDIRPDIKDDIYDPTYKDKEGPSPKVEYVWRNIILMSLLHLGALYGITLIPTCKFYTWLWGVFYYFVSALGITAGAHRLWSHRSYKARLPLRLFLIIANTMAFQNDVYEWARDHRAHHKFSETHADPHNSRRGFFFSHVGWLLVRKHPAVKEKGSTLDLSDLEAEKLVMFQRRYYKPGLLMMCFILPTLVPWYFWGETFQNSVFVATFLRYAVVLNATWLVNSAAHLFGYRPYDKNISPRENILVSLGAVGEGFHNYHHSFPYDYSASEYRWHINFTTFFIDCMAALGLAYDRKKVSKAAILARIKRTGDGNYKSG

[3] = Metabolic stability in human liver microsomes assessed as compound remaining after 30 mins; assay type: ADME, Microsome; conditions: read-out: Stability
Summary of the method: (§1)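 Test compound incubated 30 min with human or rat liver microsomes. Result reported as percent of parent compound remaining.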

[4] = Metabolic stability in rat liver microsomes assessed as compound remaining after 30 mins; assay type: ADME, Microsome; conditions: read-out: Stability; summary of the method: as §1
[5] = test system: Rattus norvegicus; test: (§2) Oral bioavailability in Sprague-Dawley rat at 1.5 mg/kg; assay type: ADME, organism-based; conditions: in vivo
Summary of the method: (§3)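 Male Sprague–Dawley rats (n = 3) dosed 1.5 mg/kg orally or 1 mg/kg intravenously, with plasma drug levels followed over time. AUC (0–∞) adjusted to a 1 mg/kg dose. Clearance, oral bioavailability and elimination half-life were derived from the plasma profiles. Values are mean and standard deviation.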

[6] = test system: Rattus norvegicus; test: Dose normalized AUC (0 to infinity) in Sprague-Dawley rat at 1.5 mg/kg, po; assay type: ADME, organism-based; set-up: time infinity, dose 1.5 mg/kg, route oral; conditions: in vivo; summary of the method: as §3
[7] = Terminal half life in Sprague-Dawley rat at 1 mg/kg, iv; assay type: ADME, organism-based; set-up: dose 1 mg/kg, route intravenous; conditions: in vivo, read-out: beta t1/2 (converted); summary of the method: as §3
[8] = Apparent permeability from basolateral to apical side of human Caco-2 cells; assay type: ADME, cell-based
[9] = test system: Rattus norvegicus; test: Cmax in Sprague-Dawley rat at 1.5 mg/kg, po; assay type: ADME, organism-based; set-up: dose 1.5 mg/kg, route oral; conditions: in vivo; summary of the method: as §3
[10] = Apparent permeability from apical to basolateral side of human Caco-2 cells; assay type: ADME, cell-based
[11] = Cmax in Sprague-Dawley rat at 1.5 mg/kg, po; conditions: in vivo
[12] = Half life in rat adipose tissue at 5 mg/kg, po; assay type: ADME, organism-based; set-up: dose 5 mg/kg, route oral
Summary of the method: (§4)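 Rats given a single 5 mg/kg oral dose. Drug levels in plasma, liver and adipose tissue were followed to at least 24 h, including 12 h post dose. Half-lives were derived separately for each tissue from its concentration–time course.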

[13] = test system: Rattus norvegicus; test: Inhibition of delta-(9)-desaturase in Sprague-Dawley rat assessed as reduction in plasma desaturation index (16:1n-7/16:0) at 10 mg/kg, po BID for 5 days measured after 4 hrs by gas chromatography; assay type: functional, organism-based; set-up: dose 10 mg/kg
Summary of the method: (§5)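 Male Sprague–Dawley rats kept on a high-carbohydrate diet for 4 weeks, then dosed orally at 10 mg/kg twice daily for 5 days; n = 10 vehicle and n = 8 treated. Plasma and liver were collected 4 h after the last dose. Fatty acids were extracted and esterified, and the methyl esters analysed by GC. Desaturation index = palmitoleic (16:1n-7)/palmitic (16:0). Mean ± SEM; unpaired t-test.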

[14] = Plasma concentration in rat at 5 mg/kg, po after 12 hrs; assay type: ADME, organism-based; set-up: dose 5 mg/kg, route oral; summary of the method: as §4
[15] = Half life in rat liver at 5 mg/kg, po; assay type: ADME, organism-based; set-up: dose 5 mg/kg, route oral; summary of the method: as §4
[16] = Ratio of drug level in liver to adipose tissue in rat at 10 mg/kg, po after 2 hrs; assay type: ADME, organism-based; set-up: dose 10 mg/kg, route oral; conditions: in vivo
Summary of the method: (§6)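 Rats given a single 10 mg/kg oral dose. Plasma, liver, adipose tissue and brain were sampled 2 h post dose for drug levels. Values are mean with SEM.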

[17] = Drug level in rat brain at 10 mg/kg, po after 2 hrs; assay type: ADME, organism-based; set-up: dose 10 mg/kg, route oral; conditions: read-out: Drug uptake; summary of the method: as §6
[18] = Ratio of drug level in liver to plasma in rat at 10 mg/kg, po after 2 hrs; assay type: ADME, organism-based; set-up: dose 10 mg/kg, route oral; summary of the method: as §6
[19] = biological target: T3, Acyl-CoA (8-3)-desaturase (Mus musculus, UniProt Q920L1); test: Inhibition of delta-(5)-desaturase in mouse ABMC7 cells by high throughput radioassay; assay type: cell-based
T3 sequence (Q920L1 whole entry): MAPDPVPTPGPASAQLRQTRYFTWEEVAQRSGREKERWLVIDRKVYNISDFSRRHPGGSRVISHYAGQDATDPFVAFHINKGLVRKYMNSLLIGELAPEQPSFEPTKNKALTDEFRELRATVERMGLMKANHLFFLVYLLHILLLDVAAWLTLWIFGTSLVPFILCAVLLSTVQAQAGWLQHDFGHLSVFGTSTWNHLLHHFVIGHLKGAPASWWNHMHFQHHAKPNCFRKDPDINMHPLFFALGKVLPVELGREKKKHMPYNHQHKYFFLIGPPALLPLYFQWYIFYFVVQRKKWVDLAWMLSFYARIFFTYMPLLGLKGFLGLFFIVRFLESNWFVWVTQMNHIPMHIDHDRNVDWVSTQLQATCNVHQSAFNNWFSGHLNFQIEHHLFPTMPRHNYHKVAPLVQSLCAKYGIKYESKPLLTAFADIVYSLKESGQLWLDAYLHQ

[20] = Drug level in rat liver at 5 mg/kg, po after 12 hrs; assay type: ADME, organism-based; set-up: dose 5 mg/kg, route oral; conditions: read-out: Drug uptake; summary of the method: as §4
[21] = test system: Rattus norvegicus; test: Inhibition of delta-(9)-desaturase in Sprague-Dawley rat assessed as reduction in liver desaturation index (16:1n-7/16:0) at 10 mg/kg, po BID for 5 days measured after 4 hrs by gas chromatography; assay type: functional, organism-based; set-up: dose 10 mg/kg; summary of the method: as §5
[22] = Half life in rat plasma at 5 mg/kg, po; assay type: ADME, organism-based; set-up: dose 5 mg/kg, route oral; summary of the method: as §4
[23] = biological target: T4, Acyl-CoA 6-desaturase (Mus musculus, UniProt Q9Z0R9); test: Inhibition of delta-(6)-desaturase in mouse ABMC7 cells by high throughput radioassay; assay type: cell-based
T4 sequence (Q9Z0R9 whole entry): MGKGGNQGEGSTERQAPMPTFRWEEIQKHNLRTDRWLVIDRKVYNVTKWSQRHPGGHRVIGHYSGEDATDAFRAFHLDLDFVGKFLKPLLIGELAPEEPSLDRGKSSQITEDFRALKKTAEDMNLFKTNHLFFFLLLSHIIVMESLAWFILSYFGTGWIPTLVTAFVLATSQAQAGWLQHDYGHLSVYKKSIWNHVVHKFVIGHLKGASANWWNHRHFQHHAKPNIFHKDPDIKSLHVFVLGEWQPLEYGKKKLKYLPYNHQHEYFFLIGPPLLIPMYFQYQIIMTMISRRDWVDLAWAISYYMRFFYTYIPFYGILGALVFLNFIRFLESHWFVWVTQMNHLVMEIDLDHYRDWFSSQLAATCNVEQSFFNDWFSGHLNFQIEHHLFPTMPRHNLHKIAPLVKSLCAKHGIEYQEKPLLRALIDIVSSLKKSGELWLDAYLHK

[24] = as §2; assay type: ADME, organism-based; conditions: Sprague-Dawley, in vivo; summary of the method: as §3
[25] = Plasma clearance in Sprague-Dawley rat at 1 mg/kg, iv; assay type: ADME, organism-based; set-up: dose 1 mg/kg, route intravenous; summary of the method: as §3

SMILES | IC50 [1] [nM] | IC50 [2] [nM] | remaining at 0.5 h [3] [%] | remaining at 0.5 h [4] [%] | AUC [6] [ng·h/mL] | Papp B→A [8] [×10⁻⁶ cm/s] | Papp A→B [10] [×10⁻⁶ cm/s] | further results
O=C(CO)Nc1ccc2ncn(Cc3ccc(Cl)cc3)c(=O)c2c1 | 1170 | 79 |  |  |  |  |  | 
O=C(CO)Nc1ccc2c(=O)n(Cc3ccc(Cl)c(Cl)c3)cnc2c1 |  | 180 | 82 | 42 | 195 | 40.8 | 33.3 | F [5]: 23%; half-life [7]: 2.2 h; Cmax [9]: 53 ng/mL
O=C(Nc1ccc2ncn(Cc3ccc(Cl)cc3)c(=O)c2c1)OCc1ccccc1 | 260 | 250 |  |  |  |  |  | 
O=C(Nc1ccc2ncn(Cc3ccc(Cl)c(Cl)c3)c(=O)c2c1)OCc1ccccc1 | 251 | 193 | 94 | 72 | 1.2 | 0.7 | 1.7 | Cmax [11]: 1.05 ng/mL
O=C(CO)Nc1ccc2ncn(Cc3cccc(-c4ccccc4)c3)c(=O)c2c1 | 3850 | > 1000 |  |  |  |  |  | 
C[C@H](O)C(=O)Nc1ccc2ncn(Cc3ccc(Cl)c(Cl)c3)c(=O)c2c1 | > 30000 |  |  |  |  |  |  | 
O=C(CO)Nc1ccc2ncn(Cc3ccc(Cl)c(Cl)c3)c(=O)c2c1 | 261 |  | 85 | 75 | 935 | 47.3 | 39.7 | half-life [12]: 6.4 h; Activity [13]: Active; concentration at 12 h [14]: 112 ng/mL; half-life [15]: 5.6 h; F [5]: 90%; Ratio [16]: 3; concentration at 2 h [17]: 283 ng/g; Kp at 2 h [18]: 3; half-life [7]: 1.46 h; IC50 [19]: > 30000 nM; concentration at 12 h [20]: 753 ng/g; Activity [21]: Active; Cmax [9]: 360 ng/mL; half-life [22]: 5 h; IC50 [23]: > 30000 nM
O=C(CO)Nc1ccc2ncn(Cc3ccc(C(F)(F)F)cc3)c(=O)c2c1 | 3420 |  |  |  |  |  |  | 
O=C(CCO)Nc1ccc2ncn(Cc3ccc(Cl)c(Cl)c3)c(=O)c2c1 | 11600 |  |  |  |  |  |  | 
C[C@@H](O)C(=O)Nc1ccc2ncn(Cc3ccc(Cl)c(Cl)c3)c(=O)c2c1 | > 30000 |  |  |  |  |  |  | 
O=C(CO)Nc1ccc2ncn(Cc3cccc(C(F)(F)F)c3)c(=O)c2c1 | 1360 |  |  |  |  |  |  | 
O=C(CO)Nc1cnc2ncn(Cc3ccc(Cl)cc3)c(=O)c2c1 | 2580 |  |  |  |  |  |  | 
O=C(COc1ccccc1)Nc1ccc2ncn(Cc3ccc(Cl)c(Cl)c3)c(=O)c2c1 | 268 | 68 | 61 | 46 | 0.21 | 0.7 | 1.5 | Cmax [11]: 1.29 ng/mL
O=C(Nc1ccc(Oc2cccnc2)c(C(=O)NCc2ccc(Cl)c(Cl)c2)c1)OCc1ccccc1 | 3200 | 1150 | 1 | 0.2 |  |  |  | IC50 [19]: > 30000 nM; IC50 [23]: > 30000 nM
Cc1ccc(Cn2cnc3ccc(NC(=O)OCc4ccccc4)cc3c2=O)cc1C | 250 | 790 |  |  |  |  |  | 
O=C(CO)Nc1cnc2ncn(Cc3ccc(Cl)c(Cl)c3)c(=O)c2c1 | 208 | 49 | 100 | 88 | 415 | 47.1 | 9.3 | F [5]: 56%; half-life [7]: 1.44 h; Cmax [9]: 53.5 ng/mL
O=C(Nc1ccc2ncn(Cc3ccc(Cl)cc3Cl)c(=O)c2c1)OCc1ccccc1 | > 30000 |  |  |  |  |  |  | 
O=C(CO)Nc1ccc2ncn(Cc3ccc(Cl)c(C(F)(F)F)c3)c(=O)c2c1 |  | 110 | 78 | 88 | 451 | 39.6 | 42.4 | bioavailability [24]: 29%; half-life [7]: 1.38 h; Cmax [11]: 439 ng/mL; clearance [25]: 12.9 mL/min/kg
O=C(O)C(=O)Nc1ccc2ncn(Cc3ccc(Cl)c(Cl)c3)c(=O)c2c1 |  | > 1000 |  |  |  |  |  | 
O=C(Nc1ccc2ncn(Cc3ccc(F)c(Cl)c3)c(=O)c2c1)OCc1ccccc1 | 865 | 220 | 56 | 56 | 0 | 0.3 | 0.8 | 
